Screening results (PubChem)
Only some compounds are listed: those with a hit (about 1.8% of all), similar ones and a draw of the others.
Rev-RRE block: disrupts HIV-1 Rev binding to RRE RNA; P05866; Rev peptide-RRE RNA binding, FRET; inhibition, % at 8 µM; hit rate 0.79% among 97,000; AID 704;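 active means inhibition above the screen-wide mean plus 3 SD, cut at about 35% in these data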;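 further: 0% = median DMSO wells and 100% = median Neomycin B control wells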
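Assay system: Rev peptide and RRE RNA, both fluorescently labelled; times: 5 min preincubation and 15 min binding, 25 °C; detection: FRET, ex 480 nm, em 540 and 671 nm; read-out basis: % inhibition from 671/540 nm acceptor-to-donor ratio, scaled between controls; benchmarks: DMSO low control, neomycin B high control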
PLK1 kinase inh: PLK1 (human) kinase inhibition; P53350; recombinant PLK1 kinase, TR-FRET peptide phosphorylation; inhibition, % at 10 µM; hit rate 0.53% among 97,000;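 active means inhibition of 50% or more in the single-concentration screen; inactive means inhibition below 50%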;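 further: 0% = DMSO max control and 100% = H-89 dihydrochloride min control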
Target sequence (P53350 whole entry, looked up): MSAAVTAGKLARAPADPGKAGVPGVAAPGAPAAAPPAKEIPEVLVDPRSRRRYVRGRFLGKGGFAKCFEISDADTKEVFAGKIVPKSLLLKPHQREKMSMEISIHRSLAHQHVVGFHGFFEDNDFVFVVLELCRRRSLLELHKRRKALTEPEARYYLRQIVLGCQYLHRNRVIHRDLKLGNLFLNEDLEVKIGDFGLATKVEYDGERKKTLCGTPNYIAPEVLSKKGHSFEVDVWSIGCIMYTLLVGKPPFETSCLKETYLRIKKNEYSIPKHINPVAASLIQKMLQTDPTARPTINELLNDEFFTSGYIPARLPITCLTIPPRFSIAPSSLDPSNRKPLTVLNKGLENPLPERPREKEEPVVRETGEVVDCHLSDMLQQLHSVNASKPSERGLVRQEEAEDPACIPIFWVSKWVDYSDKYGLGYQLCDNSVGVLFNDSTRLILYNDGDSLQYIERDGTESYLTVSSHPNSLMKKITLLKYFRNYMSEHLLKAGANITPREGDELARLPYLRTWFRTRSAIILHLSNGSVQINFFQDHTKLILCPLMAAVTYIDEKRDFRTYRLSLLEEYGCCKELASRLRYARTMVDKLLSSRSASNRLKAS
LYP act: LYP (human) phosphatase activation. recombinant LYP, DiFMUP fluorescence; 0 = plate median, 100 = signal doubled. activation, % at 2 µM. hit rate 0.11% among 96,000. AID 697;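 active means activation at 2 µM above a set limit, the mean plus 5 SD, cut at about 37% in these data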
EphB4 ephrin blk: blocks human EphB4 binding to ephrin-B2; inhibition, % at 7 µM; P54760; hit rate 0.15% among 97,000; EphB4 LBD / TNYL-RAW-Alexa532 peptide, fluorescence polarization;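 active means inhibition above the screen-wide mean inhibition plus 3 SD, cut at about 15% in these data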;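 further: 0% = DMSO wells and 100% = excess unlabeled TNYL-RAW peptide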
LYP inh 2: LYP (human) phosphatase inhibition; Q9Y2R2; recombinant LYP catalytic domain, DiFMUP fluorescence; inhibition, % at 2 µM; hit rate 0.21% among 96,000;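 active means inhibition at 2 µM at or above a set limit, the screen mean plus 3 SD, cut at about 24% in these data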;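 further: 0% = DMSO with enzyme and 100% = enzyme fully blocked by orthovanadate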
Plk1 PBD FP: blocks phosphopeptide binding to human Plk1 polo box domain; P53350; Plk1 PBD phosphopeptide binding, fluorescence polarization; inhibition, %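 (tested at about 20 µM)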; hit rate 0.13% among 97,000; AID 693; in the data active means inhibition above about 34%, passing the limit was not always enough
PLK1 inh conf: PLK1 (human) kinase inhibition, confirmed | recombinant PLK1 kinase, TR-FRET peptide phosphorylation | inhibition, % at 10 µM | hit rate 20% among 210 | AID 744 | shares compounds with PLK1 kinase inh;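 active means inhibition at or above 50% in each of two repeat confirmation tests; inconclusive means one repeat below 50% inhibition, the other above; inactive means both repeats at or below 50% inhibition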;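 further: 0% = DMSO max control and 100% = H-89 kinase-blocked min control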
Plk1 interf: Plk1 assay compound interference counter-screen hit; shares compounds with PLK1 kinase inh; Plk1 TR-FRET assay interference, compound added post-reaction; inhibition (interference), % at 10 µM; 210 tested, under 10 active; AID 756;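 active means both duplicate runs show 50% or greater inhibition; inconclusive means only one duplicate run shows over 50% inhibition; inactive means both runs show under 50% inhibition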;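 further: 0% = DMSO max control and 100% = H-89 min control inhibited reaction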
Active calls of the source: *; u = inconclusive; x = no result given; [ ] = another dose, or the depositor's remark.

SMILES	Rev-RRE block	PLK1 kinase inh	LYP act	EphB4 ephrin blk	LYP inh 2	Plk1 PBD FP	PLK1 inh conf	Plk1 interf
CC(C)OC(=O)C1C2C=CC3(CN(C(C)c4ccc(Br)cc4)C(=O)C13)O2 (stereo not drawn)	2	74*	x	1	x	-11	-12	-46
CC(C)c1ccc(C2C3CSCC=C3C(C#N)=C(N)C2(C#N)C#N)cc1 (stereo not drawn)	22	18	-3	-4	5	-42	x	x
C=CCNc1nc(N)c(C(=O)c2ccc3c(c2)OCO3)s1	1	75*	-10	-8	9	12	74*	-45
Cc1ccccc1-c1nc(-c2cccnc2)no1	2	96*	0	3	-2	-37	-1	-61
Cc1c(Cl)c([N+](=O)[O-])nn1CC(=O)NC12CC3CC(CC(C3)C1)C2	9	-10	3	3	-8	7	x	x
CC(=O)N(C)c1ccc(NC(=O)c2ccccc2C(=O)O)cc1	7	-4	-5	6	4	1	x	x
CCN(CC(=O)N1CCc2ccccc2C1)S(=O)(=O)c1ccc2ccccc2c1	0	4	-10	-1	13	-25	x	x
O=C(CSCc1ccc(F)cc1)N1CCOCC1	3	115*	4	-7	-6	28	-7	-52
COCc1nnc(NS(=O)(=O)c2ccc(Br)cc2)s1	7	-5	-15	3	10	-1	x	x
CC(=O)OC(C(=O)Nc1ccccc1C)C(OC(C)=O)C(OC(C)=O)C(OC(C)=O)C(=O)Nc1ccccc1C (stereo not drawn)	7	-12	-5	3	6	-10	x	x
c1ccc(CC2CCN(c3nc4ccccc4n4nnnc34)CC2)cc1	5	-6	10	-4	-9	-6	x	x
Cc1ccc(C(=O)/C=C/c2ccc(Br)cc2)o1	-3	-9	-3	-4	8	25	x	x
COc1ccc(OC)c(N2C(=O)CC(C(C)c3ccccc3)C2=O)c1 (stereo not drawn)	-2	-5	-4	1	1	-10	x	x
CCCN1C(=O)C(O)(CC(=O)c2ccc3c(c2)OCCO3)c2ccccc21 (stereo not drawn)	2	-11	-1	-3	0	-3	x	x
O=c1[nH]c(Cc2ccccc2)nc2scc(-c3ccccc3)c12	-1	-14	1	1	-1	32	x	x
O=C(NCCN1C(=O)C2C3C=CC(C3)C2C1=O)Nc1ccc(Br)cc1 (stereo not drawn)	5	72*	x	-3	x	8	-5	-47
c1coc(-c2nc(-c3ccco3)c(-c3ccco3)nc2-c2ccco2)c1	-150	93*	1	19*	-3	-14	-3	-53
COC(=O)c1ccc(NC(=O)CSc2nccn2CCc2ccccc2)cc1	7	-7	6	-7	-4	-19	x	x
Cc1nc2ccc(NC(=O)c3cccs3)cc2c(=O)n1Cc1ccc(Cl)cc1	8	123*	-5	0	10	-18	-1	-49
O=C(c1ccc(C(=O)N2CCCc3ccccc32)s1)N1CCCc2ccccc21	6	-10	-6	-12	9	-10	x	x
COCCn1c(SC)nnc1-c1c[nH]c2ccccc12	6	73*	x	-3	x	-16	-11	-58
CC(C)CC(C(=O)NCc1ccccn1)N1C(=O)c2ccccc2C1=O (stereo not drawn)	2	-17	-2	-10	2	-12	x	x
CCNC(=S)NNC(=O)c1csc2ccccc12	6	-19	-9	4	12	-24	x	x
Cn1c(Cc2ccccc2)nnc1SCC(=O)c1cccs1	5	-5	-8	1	8	-11	x	x
COc1ccc(NCc2cc3cc(OC)ccc3[nH]c2=O)cc1	15	-10	-1	4	-2	11	x	x
SMILES	Rev-RRE block	PLK1 kinase inh	LYP act	EphB4 ephrin blk	LYP inh 2	Plk1 PBD FP	PLK1 inh conf	Plk1 interf
COCCCNC(=O)c1cccn2c(=O)c3cc4ccccc4cc3nc12	80*[fluorescence artefact?]	-22	-42	0	43*	-19	x	x
COc1ccc(-c2nnc(-c3cc4c(ccc5ccccc54)oc3=O)o2)cc1	6	11	-9	9	11	-18	x	x
Cc1cc(C(=O)CSc2nnc(Nc3ccccc3)s2)c(C)n1CC1CCCO1 (stereo not drawn)	-2	-10	-8	-2	5	-1	x	x
COC(=O)c1sc2nc[nH]c(=O)c2c1C	6	74*	-1	-2	-1	12	71*	-49
CCOCCn1c(CN(Cc2ccccc2)Cc2ccccc2)nc2c1c(=O)n(C)c(=O)n2C	1	72*	x	-5	x	20	-5	-54
O=c1cc(N2CCOCC2)[nH]c(=O)n1-c1ccc(Cl)cc1	3	74*	x	-9	x	-5	6	-41
COC(=O)c1ccc(C(=O)OC)c(NC(=O)CN(c2ccc3c(c2)OCO3)S(C)(=O)=O)c1	10	-9	-10	4	11	23	x	x
COc1cc(/C=N/NC(=O)C2c3ccccc3Oc3ccccc32)ccc1O	5	-6	6	9	-2	-16	x	x
CCOC(=O)c1ccc(NC(=S)NCCCN2CCCCC2)cc1	-7	113*	0	2	5	-17	-3	-49
CCSc1nnc(NC(=O)C(C)C)s1	8	71*	x	1	x	7	-2	-52
Cc1ccc(N(CC(=O)Nc2ccc(C)cc2C)S(=O)(=O)N2CCCC2)cc1	6	88*	7	1	-6	5	-9	-49
Cc1nnc(NC(=O)CSCc2ccccc2)s1	8	-12	35	1	-36	17	x	x
Cn1c(SCc2cccnc2)nnc1-c1c[nH]c2ccccc12	4	74*	x	5	x	6	-6	-47
COc1ccccc1N1CCN(S(=O)(=O)c2ccc(F)cc2)CC1	4	82*	-23	0	23	8	-4	-54
COc1ccc(OCc2nnc3n2N=C(c2ccc(OC)cc2)CS3)cc1	6	83*	x	-1	x	-21	-2	-49
CCCCCc1ccc(CC(=O)Nn2c(C)nc3ccccc3c2=O)cc1	8	-10	11	-2	-12	2	x	x
Cc1cccc(NC(=O)c2ccc3ccccc3n2)c1C	19	-7	5	3	-3	-13	x	x
Cc1ccc(N2CC(C(=O)Nc3nccs3)CC2=O)cc1Cl (stereo not drawn)	11	11	0	9	-1	-26	x	x
[O-][N+]12CCN(CC1)c1ccccc12	4	77*	3	-12	-4	-12	-5	-60
CCn1c(SC)nnc1-c1c[nH]c2ccccc12	0	77*	x	-2	x	-4	-6	-52
